The target in series [1] is T1, Nuclear receptor ROR-gamma (Homo sapiens, UniProt P51449).
T1 sequence (P51449 whole entry): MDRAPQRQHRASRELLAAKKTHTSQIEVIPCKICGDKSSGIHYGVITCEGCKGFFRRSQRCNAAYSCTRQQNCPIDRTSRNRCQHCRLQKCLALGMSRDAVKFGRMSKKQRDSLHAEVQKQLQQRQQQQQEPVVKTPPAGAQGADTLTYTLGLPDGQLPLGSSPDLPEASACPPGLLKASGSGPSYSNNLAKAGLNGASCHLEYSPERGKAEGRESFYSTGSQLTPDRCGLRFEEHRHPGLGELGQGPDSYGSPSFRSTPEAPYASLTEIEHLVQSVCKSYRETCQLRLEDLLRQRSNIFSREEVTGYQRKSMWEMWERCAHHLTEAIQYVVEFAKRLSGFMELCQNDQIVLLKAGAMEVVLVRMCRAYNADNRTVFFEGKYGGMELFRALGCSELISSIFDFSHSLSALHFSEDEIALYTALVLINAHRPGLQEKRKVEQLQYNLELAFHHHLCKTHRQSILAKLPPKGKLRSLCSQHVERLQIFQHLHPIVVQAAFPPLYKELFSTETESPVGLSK
Put plainly: Inhibition of human GAL4-fused RORgamma LBD transcriptional activity expressed in CHOK1 cells after 2 days by luciferase reporter gene assay. Type of series: cell-based. Background: In a reporter assay the amount or activity of a reporter protein is the signal.

The nature of series [2]: Stability in human liver microsomes assessed as compound remaining after 60 mins. Type of series: ADME, Microsome. The conditions noted are these: read-out: Stability. The method in brief:
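Human liver microsomes incubated with compound for 60 minutes; value reported as % of compound remaining.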
A general note: Liver microsomes are vesicles of endoplasmic reticulum, rich in cytochrome P450 enzymes.

Series [3] in a line: Lipophilicity, log D of the compound. As to conditions: octanol/water. Type of series: physicochemical.
Series [4] is described as follows: Apparent permeability in human Caco2 cells. Type of series: ADME, cell-based. As to conditions: Caco-2. (In general: Caco-2 monolayers are a common model of the intestinal barrier.)

A value given as a limit tells only on which side of the number the result lay.

One may read the EC50 as the concentration at which the effect is half-maximal. The low end stands for greater potency, the high end for weaker potency. As usually defined, the logD is lipophilicity at a set pH, counting ionised and neutral species. Higher therefore signals a more lipophilic compound. `CC(C)(C)C(F)(F)c1cc(-c2onc([C@@H](CCC(=O)O)CC(=O)Nc3ccc(F)cc3Cl)c2C2CC2)no1` came in with an EC50 in series [1] of 0.006 µM. Further, the remaining at 1 h in series [2] worked out at 90%. The logD in series [3] amounted to 4.
The matching figures for `Cc1ccc(NC(=O)C[C@H](CCC(=O)O)c2noc(-c3cc(C(F)(F)C(C)(C)C)on3)c2C2CC2)c(Cl)c1`: 0.006 µM, 77% and 4.3.
By Papp is commonly meant a coefficient for how fast a substance crosses the barrier. With `Cc1ccc(NC(=O)C[C@H](CCC(=O)[O-])c2noc(-c3ncc(CC(C)C)s3)c2C2CC2)c(Cl)c1.[Na+]`, a half-maximal effect in series [1] (EC50) was put at 0.12 µM. Further, the remaining at 1 h in series [2] amounted to 82%. The same compound returned a logD in series [3] of 4. Further, the Papp in series [4] is 28 ×10⁻⁶ cm/s.
The matching figures for `Cc1ccc(NC(=O)CC(CCC(N)=O)c2nnc(CCCC(C)C)n2C2CC2)c(C)c1` (racemic): 16 µM, 44%, 3.4 and 0.8 ×10⁻⁶ cm/s.
Compound `Cc1ccc(NC(=O)CC(CCC(=O)N(C)C)c2nnc(CCCC(C)C)n2C2CC2)c(C)c1` (racemic) showed a 50% effective concentration (EC50) in series [1] of 2.7 µM. In addition, the remaining at 1 h in series [2] worked out at 45%. Further, the logD in series [3] is 3.8. Besides, in series [4], the Papp is 7 ×10⁻⁶ cm/s.
The like results for `Cc1ccc(NC(=O)CC(CCC(=O)O)c2nnc(CCCC(C)C)n2C2CC2)c(C)c1` (racemic) were, in that order, more than 20 µM, 91%, 2.9 and 0.2 ×10⁻⁶ cm/s.
In series [1], `Cc1ccc(NC(=O)C[C@H](CCC(=O)O)c2noc(-c3cc(C(F)(F)CC(C)C)on3)c2C2CC2)c(Cl)c1` showed a concentration for a half-maximal effect (EC50) of 0.008 µM. For the same compound, the remaining at 1 h in series [2] worked out at 78%. This compound also showed a logD in series [3] of 4.4.
The like results for `Cc1ccc(NC(=O)C[C@H](CCC(=O)O)c2noc(-c3cc(C(F)(F)C(C)C)on3)c2C2CC2)c(Cl)c1` were, in that order, 0.007 µM, 74% and 4.
As to `Cc1ccc(NC(=O)C[C@H](CCC(=O)O)c2noc(-c3cc(CC(C)(C)C)on3)c2C2CC2)c(Cl)c1`, it took 0.007 µM to reach a half-maximal effect in series [1] (EC50). Moreover, in series [2], the remaining at 1 h was found to be 84%. In addition, the logD in series [3] came out at 4.2.
The like results for `Cc1ccc(NC(=O)C[C@H](CCC(=O)O)c2noc(-c3cc(CCC(C)C)on3)c2C2CC2)c(Cl)c1` were, in that order, 0.008 µM, 79% and 4.3.
For the compound `Cc1ccc(NC(=O)C[C@H](CCC(=O)[O-])c2noc(-c3cnc(CC(C)C)s3)c2C2CC2)c(Cl)c1.[Na+]`, the half-maximal effective concentration (EC50) in series [1] is 0.017 µM. Moreover, the remaining at 1 h in series [2] is 54%. The logD in series [3] was determined as 3.8. Further, the Papp in series [4] worked out at 34 ×10⁻⁶ cm/s.
In series [1], `Cc1ccc(NC(=O)C[C@H](CCC(=O)[O-])c2noc(-c3cc(CC(C)C)on3)c2C2CC2)c(Cl)c1.[Na+]` gave an EC50 of 0.014 µM. Moreover, the remaining at 1 h in series [2] came out at 74%. This compound also displayed a logD in series [3] of 3.9. Moreover, the apparent permeability (Papp) in series [4] was 36 ×10⁻⁶ cm/s.
The like results for `Cc1ccc(NC(=O)C[C@H](CCC(=O)O)c2noc(-c3ccc(CC(C)C)cc3)c2C2CC2)c(Cl)c1` were, in that order, 0.044 µM, 80%, 4.8 and 16 ×10⁻⁶ cm/s.
In turn, `CC(C)(C)C(F)(F)c1cc(-c2onc([C@@H](CCC(=O)O)CC(=O)Nc3ccc(Cl)cc3F)c2C2CC2)no1` yielded an EC50 in series [1] of 0.007 µM. The remaining at 1 h in series [2] was found to be 107%. Further, the logD in series [3] turned out to be 4.2.
Regarding `CC(=O)N1C[C@H](C(=O)Nc2ccc(C)cc2C)[C@@H](c2nnc([C@H]3C[C@@H](CC(C)C)C3)n2C2CC2)C1`, the remaining at 1 h in series [2] stood at 61%. This compound also showed a logD in series [3] of 4.3. The Papp in series [4] amounted to 20 ×10⁻⁶ cm/s.
In series [1], `Cc1ccc(NC(=O)C[C@H](CCC(=O)[O-])c2noc(-c3ncc(CC(C)C)o3)c2C2CC2)c(Cl)c1.[Na+]` returned a 50% effective concentration (EC50) of 0.66 µM. Also, the remaining at 1 h in series [2] amounted to 75%. Also, the pH-dependent lipophilicity (logD) in series [3] was 3.7. Also, in series [4], the Papp came out at 32 ×10⁻⁶ cm/s.
Compound `Cc1ccc(NC(=O)C[C@H](CCC(=O)[O-])c2noc(-c3nnc(CC(C)C)s3)c2C2CC2)c(Cl)c1.[Na+]` displayed an EC50 in series [1] of 0.056 µM. In addition, in series [2], the remaining at 1 h was 78%. In series [3], this compound came in with a pH-dependent lipophilicity (logD) of 3.4. Moreover, the Papp in series [4] came to 10 ×10⁻⁶ cm/s.
For the compound `Cc1ccc(NC(=O)CC(CCN)c2nnc(CCCC(C)C)n2C2CC2)c(C)c1` (racemic), the EC50 in series [1] was more than 20 µM. In addition, the remaining at 1 h in series [2] was 88%. The logD in series [3] was found to be 3.1. Besides, the Papp in series [4] came out at 0.2 ×10⁻⁶ cm/s.
In series [1], `CCN(c1ccc(C(O)(C(F)(F)F)C(F)(F)F)cc1)S(=O)(=O)c1ccc([N+](=O)[O-])cc1` gave an EC50 of 0.19 µM.
Consider `Cc1ccc(NC(=O)C[C@H](CCC(=O)[O-])c2noc(-c3csc(CC(C)C)n3)c2C2CC2)c(Cl)c1.[Na+]`, for which the midpoint of the response in series [1], the EC50, lay at 3.8 µM. Also, the remaining at 1 h in series [2] was found to be 82%. The compound further gave a logD in series [3] of 3.8. Further, the Papp in series [4] came out at 34 ×10⁻⁶ cm/s.
Take `CNC(=O)CCC(CC(=O)Nc1ccc(C)cc1C)c1nnc(CCCC(C)C)n1C1CC1` (racemic): the EC50 in series [1] was found to be 6.4 µM. In addition, in series [2], the remaining at 1 h turned out to be 65%. In series [3], this compound had a pH-dependent lipophilicity (logD) of 3.5. Further, in series [4], the Papp stood at 1.5 ×10⁻⁶ cm/s.
As to `Cc1ccc(NC(=O)CCc2nnc(CCCC(C)C)n2C2CC2)c(C)c1`, in series [2], the remaining at 1 h was 27%. For the same compound, the logD in series [3] came out at 3.9. In addition, the Papp in series [4] came out at 36 ×10⁻⁶ cm/s.
For the compound `Cc1ccc(NC(=O)C[C@H](CCC(=O)[O-])c2noc(-c3cc(CC(C)C)no3)c2C2CC2)c(Cl)c1.[Na+]`, the EC50 in series [1] turned out to be 0.012 µM. Besides, in series [2], the remaining at 1 h is 54%. In series [3], the logD amounted to 3.8. Moreover, the Papp in series [4] was 28 ×10⁻⁶ cm/s.
`Cc1ccc(NC(=O)CC(CCO)c2nnc(CCCC(C)C)n2C2CC2)c(C)c1` (racemic) displayed an EC50 in series [1] of 0.44 µM. In addition, the remaining at 1 h in series [2] amounted to 21%. This compound came in with a logD in series [3] of 3.5. The apparent permeability (Papp) in series [4] was 11 ×10⁻⁶ cm/s.
In series [1], `CC(=O)NCCC(CC(=O)Nc1ccc(C)cc1C)c1nnc(CCCC(C)C)n1C1CC1` (racemic) yielded an EC50 of 11 µM. Also, in series [2], the remaining at 1 h was found to be 39%. For the same compound, the logD in series [3] was found to be 3.5. For the same compound, the Papp in series [4] amounted to 1.3 ×10⁻⁶ cm/s.
In series [1], `Cc1ccc(NC(=O)CC(CCN(C)C)c2nnc(CCCC(C)C)n2C2CC2)c(C)c1` (racemic) displayed an EC50 of 19 µM. Further, the remaining at 1 h in series [2] stood at 85%. In series [3], this compound displayed a logD of 3.3. Also, the Papp in series [4] was found to be 0.8 ×10⁻⁶ cm/s.
On to `Cc1ccc(NC(=O)C[C@H](CCC(=O)[O-])c2noc(-c3noc(CC(C)C)n3)c2C2CC2)c(Cl)c1.[Na+]`, for which the EC50 in series [1] was determined as 0.062 µM. The remaining at 1 h in series [2] worked out at 90%. The compound further showed a logD in series [3] of 3.6. Moreover, the Papp in series [4] is 25 ×10⁻⁶ cm/s.

Values taken from ChEMBL document CHEMBL4480411, “Discovery of Second Generation RORγ Inhibitors Composed of an Azole Scaffold” (J Med Chem, 2019).
